MrgX1 antagonist: blocks BAM8-22 activation of human MrgX1 receptor | Q96LB2 | MRGX1-HEK293 calcium flux, Fluo-4, BAM8-22 antagonism; stronger effect = lower value | B-score at 10 µM | 310,000 compounds, 1.3% hits | AID 588676;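 active means calcium-response B-score plate-corrected more than 3 library SD below zero, starting fluorescence within 5 deviations, no agonist response on first addition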;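 further: peak minus trough fluorescence over baseline after final BAM8-22 challenge near maximal dose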
Target sequence (Q96LB2 whole entry, looked up): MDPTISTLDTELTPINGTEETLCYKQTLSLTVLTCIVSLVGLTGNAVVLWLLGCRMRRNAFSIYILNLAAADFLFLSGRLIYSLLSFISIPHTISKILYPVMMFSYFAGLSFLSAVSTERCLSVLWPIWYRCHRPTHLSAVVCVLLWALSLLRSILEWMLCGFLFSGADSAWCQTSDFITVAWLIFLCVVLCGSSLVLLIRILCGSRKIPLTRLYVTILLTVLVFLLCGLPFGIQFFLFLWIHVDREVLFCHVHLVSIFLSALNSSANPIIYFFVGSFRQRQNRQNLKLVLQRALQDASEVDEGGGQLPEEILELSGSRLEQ
RGS4 block: human RGS4 inhibition. B-score at 10 µM. P49798. HEK293 M3R/RGS4 inducible, Fluo-4 calcium flux; stronger effect = higher value; triggered by carbachol at its EC20. 310,000 compounds, 0.45% hits;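 active means B-score, a plate-corrected calcium signal, over three deviations above library mean, with baseline fluorescence within five deviations of library mean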;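 further: RGS4 expression induced by doxycycline in cells with stable M3 receptor; B-score is computed from the integrated fluorescence ratio over baseline after carbachol; higher B-score means a larger calcium signal and so more RGS4 inhibition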
Target sequence (P49798 whole entry, looked up): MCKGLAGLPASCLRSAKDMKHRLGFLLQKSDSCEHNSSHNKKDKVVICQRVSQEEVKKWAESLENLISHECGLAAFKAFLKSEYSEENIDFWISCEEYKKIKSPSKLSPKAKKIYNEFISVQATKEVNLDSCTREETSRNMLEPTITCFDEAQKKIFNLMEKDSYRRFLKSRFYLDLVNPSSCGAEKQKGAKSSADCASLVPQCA
RGS4 pot: potentiators or activators of RGS4 | HEK293 M3R/inducible RGS4, carbachol calcium flux Fluo4; stronger effect = lower value | B-score at 10 µM | 310,000 compounds, 0.92% hits | AID 463111;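 active means B-score of the integrated calcium signal more than 4 SD below the library mean, with starting fluorescence not abnormally high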;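 further: negative B-score means reduced calcium response which marks RGS4 activation or potentiation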
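System: HEK293 FlpIn-TREx cells, stable M3R, doxycycline-inducible RGS4. Timing: overnight RGS4 induction, 30 min dye load 37 °C, 20 min compound RT. Also added: carbachol, ECmax concentration. Measured by: Fluo4 fluorescence kinetic imaging of calcium. Evaluation: integrated calcium ratio converted to B score.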
MrgX1 allo act: human MrgX1 positive allosteric modulation, primary screen; Q96LB2; MrgX1-HEK293, Fluo-4 calcium flux, FDSS; stronger effect = higher value; B-score at 10 µM; 310,000 compounds, 0.63% hits; AID 588675;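 active means plate-corrected calcium response at least 3 library SD above typical, normal starting fluorescence, not activating the receptor alone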;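 further: compound read alongside a low EC10 to EC30 dose of BAM8-22 agonist; peak minus trough fluorescence over baseline measured at the second addition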
MrgX1 ag: human MrgX1 receptor agonism, primary screen. 310,000 compounds, 0.44% hits. MrgX1-HEK293 cells, Fluo-4 calcium fluorescence, agonist mode; stronger effect = higher value. B-score at 10 µM. AID 588627;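 active means calcium response B-score plate-corrected fluorescence ratio at least 3 library SD, with starting fluorescence B-score inside 5 SD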
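Material: MrgX1-expressing HEK293 cells; input: 15,000 cells per well; doses: test compound given as first of three sequential additions; schedule: overnight plating before 1 h dye loading; technique: Fluo-4 NW calcium-flux fluorescence, kinetic read; evaluation: baseline-normalised fluorescence change ratio, B-scored; control set: plate-wise positive and negative controls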
MrgX1 allo conf: reconfirmed allosteric activator of human MrgX1 receptor; shares compounds with MrgX1 allo act; MrgX1-HEK293, Fluo-4 calcium fluorescence, FDSS; activation (ratio percentage), % at 10 µM; 1,200 compounds, 13% hits;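 active means ratio at least 3 SD above the weak peptide control, stable starting fluorescence, no direct agonism earlier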;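 further: compound followed by low BAM8-22 agonist challenge near EC20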
HEK293 Ca flux: MrgX1 antagonist counter-screen hit in parental HEK293 cells; AID 624111; shares compounds with MrgX1 antagonist; 4,000 compounds, 2% hits; Fluo-4 calcium fluorescence, FDSS; fluorescence ratio F(max-min)/F0 at 10 µM;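 active means duplicate-averaged calcium fluorescence ratio at least three times the standard deviation of buffer wells, a nonspecific response in parental cells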
HEK293 Ca counter: MrgX1 allosteric activator counter-screen hit in parental HEK293 cells | 4,000 compounds, 0.4% hits | fluorescence ratio F(max-min)/F0 at 10 µM | AID 624114 | shares compounds with MrgX1 antagonist | parental HEK293 calcium flux, Fluo-4 fluorescence ratio; stronger effect = higher value;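 active means calcium fluorescence ratio, averaged over duplicates, at least 3 SD of the buffer-well ratio, meaning a nonspecific response in receptor-free cells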;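 further: untransfected parental HEK293 lacking MrgX1 used as counterscreen for MrgX1 allosteric activators; fluorescence change taken during the second addition on a kinetic imager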
HEK293 Ca cntr2: activity in parental HEK293 cells lacking MrgX1 receptor | Fluo-4 calcium fluorescence (FDSS); stronger effect = higher value | 4,000 compounds, 8.7% hits | fluorescence ratio F(max-min)/F0 at 10 µM | shares compounds with MrgX1 antagonist;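 active means calcium fluorescence ratio at least three times the spread of buffer wells, meaning a non-specific response in parental cells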
* = called active by the depositor. The list is not random: actives were taken first. Their share in the collection is about 3.5%.

Screening COC(=O)c1ccc(Oc2nc(C)cc(Oc3ccccc3)n2)cc1 returned MrgX1 antagonist inactive, RGS4 block inactive, RGS4 pot inactive, MrgX1 allo act 19*, MrgX1 ag inactive, MrgX1 allo conf 7.3%*, HEK293 Ca flux inactive, HEK293 Ca counter inactive and HEK293 Ca cntr2 inactive.
Screening C=C(C)COc1ccc(-c2[nH]ncc2-c2ccccc2OC)c(O)c1 returned MrgX1 antagonist inactive, RGS4 block inactive, RGS4 pot inactive, MrgX1 allo act 18*, MrgX1 ag inactive, MrgX1 allo conf inactive, HEK293 Ca flux inactive, HEK293 Ca counter inactive and HEK293 Ca cntr2 inactive.
O=C(Cc1c(F)cccc1Cl)Nc1nccs1 was read as MrgX1 antagonist inactive, RGS4 block inactive, RGS4 pot inactive, MrgX1 allo act inactive and MrgX1 ag inactive.
`COc1ccc(OCC(=O)N2CCN(S(=O)(=O)c3ccc(Cl)cc3)CC2)cc1` gave MrgX1 antagonist inactive, RGS4 block inactive, RGS4 pot inactive, MrgX1 allo act 14*, MrgX1 ag inactive, MrgX1 allo conf inactive, HEK293 Ca flux inactive, HEK293 Ca counter inactive and HEK293 Ca cntr2 inactive.
Screening COc1ccc(C)cc1NC(=O)C1CCN(C(=O)Cc2ccccc2)CC1 returned MrgX1 antagonist inactive, RGS4 block inactive, RGS4 pot inactive, MrgX1 allo act 11*, MrgX1 ag inactive, MrgX1 allo conf inactive, HEK293 Ca flux inactive, HEK293 Ca counter inactive and HEK293 Ca cntr2 inactive.
Screening CCOc1cc(/C=C2/C(=N)N3C(=NC2=O)SN=C3S(=O)(=O)C(C)C)ccc1OC(=O)c1ccco1 returned MrgX1 antagonist inactive, RGS4 block inactive, RGS4 pot inactive, MrgX1 allo act 37*, MrgX1 ag inactive, MrgX1 allo conf 41%*, HEK293 Ca flux inactive, HEK293 Ca counter inactive and HEK293 Ca cntr2 48*.
Screening Cc1ccc(-c2cc(C)nc3ncnn23)cc1 returned MrgX1 antagonist inactive, RGS4 block inactive, RGS4 pot inactive, MrgX1 allo act 8.9*, MrgX1 ag inactive, MrgX1 allo conf inactive, HEK293 Ca flux inactive, HEK293 Ca counter inactive and HEK293 Ca cntr2 inactive.
Cc1ccc(NCC(=O)Nc2ccc(Br)cc2)cc1F was read as MrgX1 antagonist inactive, RGS4 block inactive, RGS4 pot inactive, MrgX1 allo act 8.1*, MrgX1 ag inactive, MrgX1 allo conf inactive, HEK293 Ca flux inactive, HEK293 Ca counter inactive and HEK293 Ca cntr2 inactive.
`CCC1(CC)Cc2ccccc2C(N)=C1C#N` gave MrgX1 antagonist inactive, RGS4 block inactive, RGS4 pot inactive, MrgX1 allo act 15*, MrgX1 ag inactive, MrgX1 allo conf inactive, HEK293 Ca flux inactive, HEK293 Ca counter inactive and HEK293 Ca cntr2 inactive.
For CCOCCCNCc1ccc(OCc2ccccc2Cl)cc1 the results were MrgX1 antagonist inactive, RGS4 block inactive, RGS4 pot inactive, MrgX1 allo act inactive and MrgX1 ag inactive.
For O=C(Nc1ccc(F)cc1)C(=O)C1C(=O)Nc2ccccc21 (stereo unspecified) the results were MrgX1 antagonist inactive, RGS4 block inactive, RGS4 pot inactive, MrgX1 allo act 6.6*, MrgX1 ag inactive, MrgX1 allo conf inactive, HEK293 Ca flux inactive, HEK293 Ca counter inactive and HEK293 Ca cntr2 inactive.
COc1ccc(-c2cn[nH]c2-c2ccc(OC)cc2O)cc1 was read as MrgX1 antagonist inactive, RGS4 block inactive, RGS4 pot inactive, MrgX1 allo act 16*, MrgX1 ag inactive, MrgX1 allo conf 12%*, HEK293 Ca flux inactive, HEK293 Ca counter inactive and HEK293 Ca cntr2 inactive.
Screening Cc1c(CC(=O)O)c(=O)oc2c(C)c(OCc3ccccc3)ccc12 returned MrgX1 antagonist inactive, RGS4 block inactive, RGS4 pot inactive, MrgX1 allo act inactive and MrgX1 ag inactive.
For CCCCC(=O)NC(=S)Nc1ccccc1N1CCCCC1 the results were MrgX1 antagonist inactive, RGS4 block inactive, RGS4 pot inactive, MrgX1 allo act inactive and MrgX1 ag inactive.
O=[N+]([O-])c1cc(F)c2cccnc2c1O was read as MrgX1 antagonist inactive, RGS4 block inactive, RGS4 pot inactive, MrgX1 allo act inactive and MrgX1 ag inactive.
For CC(OC(=O)Cc1c[nH]c2ccccc12)C(=O)Nc1ccccc1[N+](=O)[O-] (stereo unspecified) the results were MrgX1 antagonist inactive, RGS4 block inactive, RGS4 pot inactive, MrgX1 allo act inactive and MrgX1 ag inactive.
CCCCCCC1CC(CSC(=N)N)OC1=O (stereo unspecified) was read as MrgX1 antagonist inactive, RGS4 block inactive, RGS4 pot inactive, MrgX1 allo act 6.5*, MrgX1 ag inactive, MrgX1 allo conf inactive, HEK293 Ca flux inactive, HEK293 Ca counter inactive and HEK293 Ca cntr2 inactive.
Screening Cc1ccc(-c2nnn(CC(=O)N(c3ccc(F)cc3)C(C(=O)NC3CCCC3)c3ccco3)n2)o1 (stereo unspecified) returned MrgX1 antagonist inactive, RGS4 block inactive, RGS4 pot inactive, MrgX1 allo act inactive and MrgX1 ag inactive.
`NCc1ccccc1` gave MrgX1 antagonist inactive, MrgX1 allo act 13*, MrgX1 ag inactive, MrgX1 allo conf inactive, HEK293 Ca flux inactive, HEK293 Ca counter inactive and HEK293 Ca cntr2 inactive.
Screening CCC(NC(=O)NNC(N)=S)(C(F)(F)F)C(F)(F)F returned MrgX1 antagonist inactive, RGS4 block inactive, RGS4 pot inactive, MrgX1 allo act inactive and MrgX1 ag inactive.
Screening Cc1ccccc1-n1ncc2c1CC(C)(C)CC2NC(=O)c1snnc1C (stereo unspecified) returned MrgX1 antagonist inactive, RGS4 block inactive, RGS4 pot inactive, MrgX1 allo act 10*, MrgX1 ag inactive, MrgX1 allo conf 7.8%*, HEK293 Ca flux inactive, HEK293 Ca counter inactive and HEK293 Ca cntr2 inactive.
For CCCN(CC(=O)Nc1ccccc1OC)C(=O)CSc1nc(C)cc(C)n1 the results were MrgX1 antagonist inactive, RGS4 block inactive, RGS4 pot inactive, MrgX1 allo act inactive and MrgX1 ag inactive.

High-throughput results deposited in PubChem BioAssay by Johns Hopkins Ion Channel Center.
